Here are results for 1 molecule from ChEMBL document CHEMBL1649288, “Fmt bypass in Pseudomonas aeruginosa causes induction of MexXY efflux pump expression” (2009).

≈ marks a conversion by molar mass, not a printed value.

Holding throughout (type): functional
Assay [1] has as its system Pseudomonas aeruginosa. As to the kind of experiment: Antibacterial activity against Pseudomonas aeruginosa PAO1 NB52020 expressing mexAB-oprM by broth microdilution method. The procedure, abridged: (§1)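 Broth microdilution following standard CLSI guidelines. P. aeruginosa strains were routinely cultured at 37°C in Mueller-Hinton or Luria broth. Where plasmids required selection, media carried gentamicin or tetracycline (100 μg/ml) or carbenicillin (100 μg/ml).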

The test system of assay [2] is Pseudomonas aeruginosa. As to the kind of experiment: Antibacterial activity against Pseudomonas aeruginosa PAO1 NB52022 expressing mexX by broth microdilution method. The procedure, abridged:
as §1
In general terms: In broth dilution the organism is exposed to a series of concentrations in liquid medium.

For assay [3], the system named is Pseudomonas aeruginosa. As to the kind of experiment: Antibacterial activity against wild type Pseudomonas aeruginosa PAO1 NB52019 by broth microdilution method. The method, boiled down: as §1
Assay [4] concerns Pseudomonas aeruginosa. Kind of assay: Antibacterial activity against Pseudomonas aeruginosa PAO1 CDS22 expressing mexAB-oprM folD A424C, T142P mutant by broth microdilution method. The method, boiled down:
as §1

For assay [5], the system named is Pseudomonas aeruginosa. Kind of assay: Antibacterial activity against Pseudomonas aeruginosa PAO1 CDS30 harboring pRC5 by broth microdilution method. The procedure, abridged: as §1
Assay [6] relates to Pseudomonas aeruginosa. As to the kind of experiment: Antibacterial activity against Pseudomonas aeruginosa PAO1 CDS30 expressing folD G493T, V165R mutant by broth microdilution method. The procedure, abridged:
as §1

In assay [7] the test system is Pseudomonas aeruginosa. Kind of assay: Antibacterial activity against Pseudomonas aeruginosa PAO1 CDS22 harboring pRC5 by broth microdilution method. The method, boiled down:
as §1

In assay [8] the test system is Pseudomonas aeruginosa. As to the kind of experiment: Antibacterial activity against Pseudomonas aeruginosa PAO1 CDS6 expressing nfxB A115C, T39P mutant by broth microdilution method. The procedure, abridged:
as §1

For assay [9], the system named is Pseudomonas aeruginosa. As to the kind of experiment: Induction of […] (PA5471) gene expression in wild type Pseudomonas aeruginosa PAO1 NB52019 at 12 ug/ml relative to control. The method, boiled down:
(§2)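 Duplicate P. aeruginosa NB52019 cultures were diluted 1:100 from overnight into 30 ml Luria broth with or without 12 μg/ml drug, shaken at 180 rpm at 37°C to OD600 0.8, and harvested at 15,000 × g for 10 min. Total RNA was purified with a 40-min on-column DNase I step for transcriptional profiling, and treated cultures were compared with untreated ones.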

The test system of assay [10] is Pseudomonas aeruginosa. As to the kind of experiment: Antibacterial activity against Pseudomonas aeruginosa PAO1 CDS13 harboring pSW1 by broth microdilution method. The procedure, abridged:
as §1

Assay [11] deals with Pseudomonas aeruginosa. Kind of assay: Antibacterial activity against Pseudomonas aeruginosa PAO1 CDR1 expressing fmt::aacC1 by broth microdilution method. The method, boiled down:
(§3)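 Broth microdilution MICs run per standard CLSI guidelines; P. aeruginosa strains routinely grown at 37°C in Mueller-Hinton or Luria medium.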

Assay [12] deals with Pseudomonas aeruginosa. As to the kind of experiment: Induction of mexZ (PA2020) gene expression in wild type Pseudomonas aeruginosa PAO1 NB52019 at 12 ug/ml relative to control. The method, boiled down:
as §2

Assay [13] deals with Pseudomonas aeruginosa. Kind of assay: Induction of mexY (PA2018) gene expression in wild type Pseudomonas aeruginosa PAO1 NB52019 at 12 ug/ml relative to control. The method, boiled down: as §2
Assay [14] has as its system Pseudomonas aeruginosa. As to the kind of experiment: Induction of oprM (PA0427) gene expression in wild type Pseudomonas aeruginosa PAO1 NB52019 at 12 ug/ml relative to control. The method, boiled down: as §2
The test system of assay [15] is Pseudomonas aeruginosa. Kind of assay: Antibacterial activity against Pseudomonas aeruginosa PAO1 NB52023 expressing mexB and mexX by broth microdilution method. The procedure, abridged:
as §3

Assay [16] relates to Pseudomonas aeruginosa. Kind of assay: Antibacterial activity against Pseudomonas aeruginosa PAO1 CDS28 expressing 16-bp deleted fmt at position 833 by broth microdilution method. The method, boiled down: as §3
Assay [17] relates to Pseudomonas aeruginosa. As to the kind of experiment: Antibacterial activity against Pseudomonas aeruginosa PAO1 CDS28 harboring pSW1 by broth microdilution method. The method, boiled down:
as §1

Assay [18] concerns Pseudomonas aeruginosa. Kind of assay: Antibacterial activity against Pseudomonas aeruginosa PAO1 NB52021 expressing mexB by broth microdilution method. The method, boiled down:
as §3

Assay [19] has as its system Pseudomonas aeruginosa. As to the kind of experiment: Antibacterial activity against Pseudomonas aeruginosa PAO1 CDS1 expressing 14-bp deleted nfxB at base 92 by broth microdilution method. The procedure, abridged:
as §3

The test system of assay [20] is Pseudomonas aeruginosa. As to the kind of experiment: Antibacterial activity against Pseudomonas aeruginosa PAO1 CDR2 expressing mexAB-oprM and fmt::aacC1 by broth microdilution method. The method, boiled down: as §3
Assay [21] has as its system Pseudomonas aeruginosa. Kind of assay: Antibacterial activity against Pseudomonas aeruginosa PAO1 CDS13 expressing mexAB-oprM fmt C127T, R43C mutant by broth microdilution method. The method, boiled down: as §1
Assay [22] relates to Pseudomonas aeruginosa. As to the kind of experiment: Induction of mexX (PA2019) gene expression in wild type Pseudomonas aeruginosa PAO1 NB52019 at 12 ug/ml relative to control. The method, boiled down: as §2

For `CCCC[C@H](CN(O)C=O)C(=O)N1CCC[C@H]1C(=O)Nc1ccc(F)c[n+]1[O-]`, the MIC was 4 µg/mL (≈ 10.1 µM) in the assay on Pseudomonas aeruginosa [1]; 128 µg/mL (≈ 323 µM) in the assay on Pseudomonas aeruginosa [2]; 128 µg/mL (≈ 323 µM) with Pseudomonas aeruginosa [3]; > 128 µg/mL against Pseudomonas aeruginosa [4]; 128 µg/mL (≈ 323 µM) in the assay with Pseudomonas aeruginosa [5]; > 1020 µg/mL in the assay with Pseudomonas aeruginosa [6]. In addition, the MIC in the assay with Pseudomonas aeruginosa [7] was 4 µg/mL (≈ 10.1 µM); against Pseudomonas aeruginosa [8] it was > 128 µg/mL; in the assay on Pseudomonas aeruginosa [10], 4 µg/mL (≈ 10.1 µM); with Pseudomonas aeruginosa [11], > 1020 µg/mL; in the assay on Pseudomonas aeruginosa [15], 8 µg/mL (≈ 20.2 µM); against Pseudomonas aeruginosa [16], > 1020 µg/mL. The MIC in the assay on Pseudomonas aeruginosa [17] was 128 µg/mL (≈ 323 µM); with Pseudomonas aeruginosa [18], 64 µg/mL (≈ 161 µM); in the assay on Pseudomonas aeruginosa [19], > 128 µg/mL; against Pseudomonas aeruginosa [20], > 1020 µg/mL; in the assay with Pseudomonas aeruginosa [21], > 128 µg/mL. Besides, the “fold change (FC)” value with Pseudomonas aeruginosa [9] came out at 3.1; in the assay with Pseudomonas aeruginosa [12], 4.8; in the assay on Pseudomonas aeruginosa [13] it was 11.7; in the assay on Pseudomonas aeruginosa [14], 0.78; in the assay on Pseudomonas aeruginosa [22], 11.3.

One may read the MIC as the least concentration at which growth counts as inhibited.
